Experimental data collected from several papers.
Each line is one published result; the experiments were not run side by side.
PIK3CA E542K: Phosphatidylinositol 4,5-bisphosphate 3-kinase catalytic subunit alpha isoform (PIK3CA, Homo sapiens, UniProt P42336, E542K)
PIK3CA C420R: Phosphatidylinositol 4,5-bisphosphate 3-kinase catalytic subunit alpha isoform (PIK3CA, Homo sapiens, UniProt P42336, C420R)
PIK3CA E545K: Phosphatidylinositol 4,5-bisphosphate 3-kinase catalytic subunit alpha isoform (PIK3CA, Homo sapiens, UniProt P42336, E545K)
PIK3CA M1043I: Phosphatidylinositol 4,5-bisphosphate 3-kinase catalytic subunit alpha isoform (PIK3CA, Homo sapiens, UniProt P42336, M1043I)
PIK3CA: Phosphatidylinositol 4,5-bisphosphate 3-kinase catalytic subunit alpha isoform (PIK3CA, Homo sapiens, UniProt P42336)
PIK3CA I800L: Phosphatidylinositol 4,5-bisphosphate 3-kinase catalytic subunit alpha isoform (PIK3CA, Homo sapiens, UniProt P42336, I800L)
PIK3CA E545A: Phosphatidylinositol 4,5-bisphosphate 3-kinase catalytic subunit alpha isoform (PIK3CA, Homo sapiens, UniProt P42336, E545A)
PIK3CA H1047L: Phosphatidylinositol 4,5-bisphosphate 3-kinase catalytic subunit alpha isoform (PIK3CA, Homo sapiens, UniProt P42336, H1047L)
PIK3CA Q546K: Phosphatidylinositol 4,5-bisphosphate 3-kinase catalytic subunit alpha isoform (PIK3CA, Homo sapiens, UniProt P42336, Q546K)

target	observed	technique	concentration	remaining binding	SMILES
PIK3CA E542K	binding	competition with immobilised ligand	1 µM	91%	COc1cnc(Nc2cccc(S(N)(=O)=O)c2)nc1N1CCN(c2ccccc2)C(=O)C1
PIK3CA C420R	cell-free assay	competition with immobilised ligand	1 µM	91%	CN(C(=O)c1ccccc1)c1cc(N(C)c2ccc3c(c2)CCc2ccc(C(=O)NCCN4CCOCC4)cc2C3=O)ccc1F
PIK3CA E545K	binding	competition with immobilised ligand	1 µM	84%	CNC(=O)[C@@H]1CC[C@@H](n2c(-c3ccc4cnccc4c3)nc3ccc(C(=O)NCc4cccc(C(N)=O)c4)cc32)C1
PIK3CA M1043I	binding	competition with immobilised ligand	1 µM	81%	O=C(c1ccc(Nc2nccc(-c3cc4ccccc4s3)n2)cc1)N1CCC(N2CCCC2)CC1
PIK3CA	cell-free assay	competition with immobilised ligand	1 µM	100%	NS(=O)(=O)c1cc(NC(=O)C2(c3ccccc3Cl)CC2)ccc1Oc1cccc(Cl)c1
PIK3CA E542K	binding	competition with immobilised ligand	1 µM	41%	O=C(NCCCN1CCOCC1)c1ccc(Nc2nccc(-c3cc4ccccc4s3)n2)cc1
PIK3CA M1043I	cell-free assay	competition with immobilised ligand	5 µM	100%	COc1ncc2cc3ccccc3nc2c1C#N
PIK3CA I800L	binding	competition with immobilised ligand	1 µM	81%	Nc1ncc2c(n1)-c1c([nH]c3ccc(C#CC4CC4)cc13)CCCC2
PIK3CA M1043I	binding	competition with immobilised ligand	1 µM	100%	O=C(Nc1c[nH]nc1C(=O)NC1CCNCC1)c1cc(F)cc(F)c1
PIK3CA M1043I	cell-free assay	competition with immobilised ligand	1 µM	99%	CCS(=O)(=O)c1cc2cc(C[C@@](O)(CC(C)(C)c3ccc(F)cc3C(N)=O)C(F)(F)F)[nH]c2cn1
PIK3CA	binding	competition with immobilised ligand	1 µM	98%	COc1cnc(Nc2cccc(S(N)(=O)=O)c2)nc1N1CCN(c2ccccc2)CC1
PIK3CA	binding	–	1 µM	100%	N[C@@H]1CCN(c2nccc(-c3cnn4ncccc34)n2)C1
PIK3CA E545A	binding	competition with immobilised ligand	1 µM	100%	O=C(c1ccc(Nc2ncc(Cl)c(-c3ccc(Cl)s3)n2)cc1)N1CCC(N2CCCC2)CC1
PIK3CA E545A	cell-free assay	competition with immobilised ligand	0.1 µM	88%	Cc1c[nH]c2nccc(Oc3c(F)cc(Nc4cc(Cl)nc(N)n4)cc3F)c12
PIK3CA M1043I	binding	–	1 µM	100%	CN(CCCC(F)(F)F)c1nccc(-c2cnn3ncccc23)n1
PIK3CA M1043I	binding	competition with immobilised ligand	1 µM	0%	C=CC(=O)N1CCC(C(=O)NCC(=O)N2CCN(c3nc(-c4cnc(N)nc4C(F)F)nc(N4CCOCC4)n3)CC2)CC1
PIK3CA	binding	competition with immobilised ligand	1 µM	100%	O=C(NCCCN1CCOCC1)c1ccc(Nc2ncc(Cl)c(-c3ccc(Cl)s3)n2)cc1

target	observed	technique	concentration	remaining binding	SMILES
PIK3CA E545K	binding	–	10 µM	36%	CN1CCN(c2ccc(Nc3nccc(-c4cccc([N+](=O)[O-])c4)n3)cc2C(F)(F)F)CC1
PIK3CA H1047L	cell-free assay	competition with immobilised ligand	1 µM	81%	C[C@H](NC(=O)c1cnc2n1[C@](C)(Cc1ccc(C#N)cc1)C(=O)N2c1cc(Cl)c(F)c(Cl)c1)C(=O)NC1(c2ccccn2)CC1
PIK3CA C420R	binding	–	1 µM	90%	F[C@@H]1CCN(c2nccc(-c3cnn4ncccc34)n2)C1
PIK3CA Q546K	binding	competition with immobilised ligand	10 µM	100%	c1cncc(-c2cccc(Nc3nccc(NC4CCCCC4)n3)c2)c1
PIK3CA E545K	binding	competition with immobilised ligand	1 µM	93%	CCN1CCN(Cc2ccc(C(=O)Nc3ccc(C)c(Oc4ccc5c(c4)CC(=O)N5)c3)cc2C(F)(F)F)CC1
PIK3CA Q546K	binding	competition with immobilised ligand	0.1 µM	77%	C[C@@H](c1ccc(-n2cnc3c(N)ncnc32)cc1)N1CCc2nn(C)c(Cc3ccccc3)c2C1=O
PIK3CA C420R	binding	–	1 µM	100%	Cc1cnn2ncc(-c3ccnc(N(C)C)n3)c2c1
PIK3CA E545K	cell-free assay	competition with immobilised ligand	0.1 µM	53%	CS(=O)(=O)N1CCCC(NC(=O)[C@H](CCC2CCCCC2)NC(=O)c2ccc(CNc3ncnc4c3nnn4-c3ccccc3)cc2)C1 (stereo partly drawn)
PIK3CA	binding	–	1 µM	97%	CN(C)c1nccc(-c2cnn3ncccc23)n1
PIK3CA	cell-free assay	competition with immobilised ligand	1 µM	69%	O=C(NS(=O)(=O)c1ccc(NCC2CCOCC2)c([N+](=O)[O-])c1)c1ccc(N2CCN(Cc3ccc(C(F)(F)F)cc3-c3ccc(Cl)cc3)CC2)cc1Oc1cnc2[nH]ccc2c1
PIK3CA I800L	binding	competition with immobilised ligand	1 µM	100%	Cc1cnc(Nc2ccc(C(=O)N3CCC(N4CCCC4)CC3)cc2)nc1-c1cc2ccccc2s1
PIK3CA E545A	binding	–	10 µM	100%	CN1CCN(c2ccc(Nc3nccc(-c4ccccc4)n3)cc2C(F)(F)F)CC1
PIK3CA	binding	–	1 µM	100%	CC1CCCN1c1nccc(-c2cnn3ncccc23)n1 (stereo not drawn)
PIK3CA H1047L	binding	competition with immobilised ligand	1 µM	74%	O=C(NCC1CCOCC1)c1n[nH]cc1NC(=O)c1c(F)cccc1F
Phosphatidylinositol 4,5-bisphosphate 3-kinase catalytic subunit alpha isoform (PIK3CA, Homo sapiens, UniProt P42336, H1047Y)	cell-free assay	competition with immobilised ligand	0.1 µM	76.2%	Cc1cc(C)c(-n2ccn3nc(-c4cccnc4)cc23)cc1NC(=O)c1cc(C#N)cc(S(F)(F)(F)(F)F)c1
PIK3CA	binding	–	1 µM	77%	CN(C)c1ncc(F)c(-c2cnn3ncccc23)n1
